# What was measured:
# [1] = tested on: MCF7; experiment: Antiproliferative activity against human MCF7 cells; assay type: functional, cell-based
# Method in brief: (§1)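 MTT assay. Cells were grown in DMEM ([…]) with 10% FCS and antibiotics/antimycotic at 37 °C and 5% CO2. Viable cells from passages 3–10 were seeded at 5000 per well and left overnight. They were then exposed for 48 h to five concentrations from 10–8 to 10–4 M. Absorbance was read at 540/690 nm. Two independent experiments were run in quadruplicate, and IC50 was derived by median effect analysis.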
# [2] = tested on: PC-3; experiment: Antiproliferative activity against human PC3 cells; assay type: functional, cell-based
# Method in brief: (§2)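 Cells grown in DMEM with 10% FCS and antibiotics at 37 °C, 5% CO2. Only viable cells from passages 3–10 were used. Seeded at 5000 cells/well and left overnight, then exposed 48 h to five concentrations from 10–8 to 10–4 M. MTT was added, formazan dissolved in acidified 2-propanol and read at 540/690 nm. Two independent experiments, each in quadruplicate. IC50 by median effect analysis.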
# [3] = tested on: MDA-MB-231; experiment: Antiproliferative activity against human MDA-MB-231 cells; assay type: functional, cell-based; method in brief: as §1
# [4] = tested on: MRC5; experiment: Antiproliferative activity against human MRC5 cells; assay type: cell-based; method in brief: as §1
# [5] = target: Estrogen receptor beta (Homo sapiens, UniProt Q92731); experiment: Binding affinity to YFP-fused ERbeta LBD (unknown origin) by cell based fluorimetric assay
# Method in brief: (§3)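 S. cerevisiae FY250 transformed with ERα, ERβ or AR LBD–EYFP constructs and grown at 28 °C in selection medium with 2% raffinose to OD600 0.4–0.6. Galactose (2% final) induced expression, with ligand added at 10 μM final and 1% DMSO as background. Cells incubated 14 h at 25 °C in the dark, then read at ex 485/em 538 nm and normalized to OD600. Result given as fold fluorescence over DMSO, mean of three probes.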
# [6] = tested on: HT-29; experiment: Antiproliferative activity against human HT-29 cells; assay type: functional, cell-based; method in brief: as §1
# [7] = tested on: A549; experiment: Antiproliferative activity against human A549 cells; assay type: functional, cell-based; method in brief: as §1
# [8] = target: T1, Estrogen receptor (Homo sapiens, UniProt P03372); experiment: Binding affinity to YFP-fused ERalpha LBD (unknown origin) by cell based fluorimetric assay; method in brief: as §3
# T1 sequence (P03372 whole entry): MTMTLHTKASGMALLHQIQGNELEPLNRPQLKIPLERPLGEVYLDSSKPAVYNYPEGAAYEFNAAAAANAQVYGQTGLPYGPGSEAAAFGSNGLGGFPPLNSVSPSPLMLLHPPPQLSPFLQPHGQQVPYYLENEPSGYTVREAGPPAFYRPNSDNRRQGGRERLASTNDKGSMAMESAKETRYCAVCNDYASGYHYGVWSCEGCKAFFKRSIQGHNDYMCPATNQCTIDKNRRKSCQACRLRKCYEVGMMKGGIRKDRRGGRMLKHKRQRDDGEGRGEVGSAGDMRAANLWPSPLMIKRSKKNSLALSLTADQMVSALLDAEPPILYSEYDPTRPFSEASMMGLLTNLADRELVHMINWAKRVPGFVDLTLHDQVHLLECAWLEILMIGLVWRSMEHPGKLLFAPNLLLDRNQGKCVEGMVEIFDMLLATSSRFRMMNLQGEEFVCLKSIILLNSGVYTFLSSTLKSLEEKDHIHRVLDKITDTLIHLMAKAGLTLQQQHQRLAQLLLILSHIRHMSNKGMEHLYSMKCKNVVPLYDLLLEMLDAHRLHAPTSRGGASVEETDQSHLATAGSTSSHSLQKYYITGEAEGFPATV
# [9] = target: T2, Androgen receptor (Homo sapiens, UniProt P10275); experiment: Binding affinity to YFP-fused AR (unknown origin) by cell based fluorimetric assay; method in brief: as §3
# T2 sequence (P10275 whole entry): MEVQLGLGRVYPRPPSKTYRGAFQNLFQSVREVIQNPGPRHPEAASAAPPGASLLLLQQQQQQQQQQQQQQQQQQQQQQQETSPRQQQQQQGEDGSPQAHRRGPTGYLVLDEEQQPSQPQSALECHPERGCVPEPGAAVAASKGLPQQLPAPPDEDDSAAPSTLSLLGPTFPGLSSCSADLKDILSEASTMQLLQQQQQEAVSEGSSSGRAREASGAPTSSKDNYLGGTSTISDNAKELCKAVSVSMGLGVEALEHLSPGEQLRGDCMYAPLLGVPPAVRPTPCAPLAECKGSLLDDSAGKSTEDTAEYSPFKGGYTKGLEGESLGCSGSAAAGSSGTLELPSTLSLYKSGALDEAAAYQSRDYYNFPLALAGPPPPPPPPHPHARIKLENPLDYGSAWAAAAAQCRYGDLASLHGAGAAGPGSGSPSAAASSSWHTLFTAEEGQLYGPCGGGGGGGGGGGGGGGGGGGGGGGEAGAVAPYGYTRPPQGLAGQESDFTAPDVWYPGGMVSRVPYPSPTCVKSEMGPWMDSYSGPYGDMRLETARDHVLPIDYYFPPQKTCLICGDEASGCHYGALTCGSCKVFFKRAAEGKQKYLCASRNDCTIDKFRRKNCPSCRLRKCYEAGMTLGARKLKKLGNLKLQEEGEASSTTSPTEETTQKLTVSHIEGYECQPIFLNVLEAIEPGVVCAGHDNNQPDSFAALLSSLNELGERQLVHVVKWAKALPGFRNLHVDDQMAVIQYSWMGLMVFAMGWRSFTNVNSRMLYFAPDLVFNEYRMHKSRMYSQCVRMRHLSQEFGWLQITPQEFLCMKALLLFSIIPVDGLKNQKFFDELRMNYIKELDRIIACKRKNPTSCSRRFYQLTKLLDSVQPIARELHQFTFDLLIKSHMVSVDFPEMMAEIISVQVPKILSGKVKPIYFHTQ
# [10] = tested on: HT-29; experiment: Antiproliferative activity against human HT-29 cells after 48 hrs by MTT assay; assay type: functional, cell-based; conditions: HT-29, 48 h; method in brief: as §2
# [11] = tested on: MRC5; experiment: Antiproliferative activity against human MRC5 cells after 48 hrs by MTT assay; assay type: cell-based; conditions: MRC5, 48 h; method in brief: as §2
# [12] = tested on: A549; experiment: Antiproliferative activity against human A549 cells after 48 hrs by MTT assay; assay type: functional, cell-based; conditions: A549, 48 h; method in brief: as §2
# [13] = tested on: MCF7; experiment: Antiproliferative activity against human MCF7 cells after 48 hrs by MTT assay; assay type: functional, cell-based; conditions: MCF7, 48 h; method in brief: as §2
# [14] = tested on: HeLa; experiment: Antiproliferative activity against human HeLa cells after 48 hrs by MTT assay; assay type: functional, cell-based; method in brief: as §2
# [15] = tested on: PC-3; experiment: Antiproliferative activity against human PC3 cells after 48 hrs by MTT assay; assay type: functional, cell-based; conditions: PC-3, 48 h; method in brief: as §2
# [16] = tested on: MDA-MB-231; experiment: Antiproliferative activity against human MDA-MB-231 cells after 48 hrs by MTT assay; assay type: functional, cell-based; conditions: MDA-MB-231, 48 h; method in brief: as §2
# [17] = target: T3, Aldo-keto reductase family 1 member C3 (Homo sapiens, UniProt P42330); experiment: Inhibition of AKR1C3 (unknown origin) using 9,10-phenanthrenequinone as substrate in presence of NADPH by spectrophotometric method
# T3 sequence (P42330 whole entry): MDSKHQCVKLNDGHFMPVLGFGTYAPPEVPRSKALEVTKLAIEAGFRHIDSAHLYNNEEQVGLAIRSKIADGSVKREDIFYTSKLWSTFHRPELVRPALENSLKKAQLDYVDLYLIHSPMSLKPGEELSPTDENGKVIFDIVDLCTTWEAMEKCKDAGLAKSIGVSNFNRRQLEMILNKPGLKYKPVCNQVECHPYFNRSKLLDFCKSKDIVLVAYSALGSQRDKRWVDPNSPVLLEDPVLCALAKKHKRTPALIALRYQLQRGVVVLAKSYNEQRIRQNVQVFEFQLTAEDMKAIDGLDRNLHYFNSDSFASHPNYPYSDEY
# Method in brief: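 Recombinant His-tagged human AKR1C3 (40 μg/mL) with 200 μM NADPH in pH 6.5 phosphate buffer, preincubated 15 min at 37 °C with 1.5–500 μM inhibitor in 2% DMSO. Phenanthrenequinone held at 0.39 μM and NADPH loss followed at 340 nm.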
# [18] = target: T4, Aldo-keto reductase family 1 member C3 (Homo sapiens) (UniProt P42330); experiment: Inhibition of AKR1C3 (unknown origin) at 6.25 uM using 9,10-phenanthrenequinone as substrate in presence of NADPH by spectrophotometric method relative to control
# T4 sequence (whole entry): T3 sequence (P42330 whole entry)
# Method in brief: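 N-terminal His-tagged human AKR1C3 was expressed in E. coli BL21(DE3) and purified on nickel. Enzyme at 40 μg/mL with 200 μM NADPH and compound at 6.25 μM, in 50 mM sodium phosphate pH 6.5, preincubated 15 min at 37 °C. Reaction started with 0.39 μM phenanthrenequinone and A340 followed at 30 °C. Percent inhibition taken from slopes over the first 10 min against PQ-only control, in triplicate.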
# Sequence of Estrogen receptor beta (Q92731 whole entry, the tested form may be a part): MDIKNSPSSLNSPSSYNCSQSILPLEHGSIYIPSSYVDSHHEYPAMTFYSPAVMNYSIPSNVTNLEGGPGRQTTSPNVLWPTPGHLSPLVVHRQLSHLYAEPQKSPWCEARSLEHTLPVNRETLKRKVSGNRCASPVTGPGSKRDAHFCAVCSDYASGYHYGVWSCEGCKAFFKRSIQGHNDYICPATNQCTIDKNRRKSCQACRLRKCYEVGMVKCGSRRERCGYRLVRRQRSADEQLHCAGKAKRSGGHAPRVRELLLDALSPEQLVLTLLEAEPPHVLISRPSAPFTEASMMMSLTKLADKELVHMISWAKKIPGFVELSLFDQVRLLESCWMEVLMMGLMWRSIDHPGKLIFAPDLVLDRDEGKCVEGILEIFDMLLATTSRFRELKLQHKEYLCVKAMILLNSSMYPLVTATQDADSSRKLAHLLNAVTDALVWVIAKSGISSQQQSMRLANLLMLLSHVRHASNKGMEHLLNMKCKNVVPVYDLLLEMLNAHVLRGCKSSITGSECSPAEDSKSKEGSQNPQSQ
Structure (SMILES),IC50 [1],IC50 [2],IC50 [3],IC50 [4],Activity [5],IC50 [6],IC50 [7],Activity [8],Activity [9],IC50 [10],IC50 [11],IC50 [12],IC50 [13],IC50 [14],IC50 [15],IC50 [16],IC50 [17],inhibition [18]
C[C@]12CC[C@H]3[C@@H](CC(=O)C4=CC(=O)CC[C@@]43C)[C@@H]1CC(=O)OC2,> 100 µM,13 µM,> 100 µM,> 100 µM,,,,,,,,,,,,,,
C[C@]12CCC(=O)C=C1CC[C@@H]1[C@@H]2CC[C@@]2(C)[C@H]1CC[C@@]2(O)Cc1ccccn1,> 100 µM,> 100 µM,> 100 µM,> 100 µM,Not Active,57.5 µM,> 100 µM,Not Active,Not Active,,,,,,,,,
C[C@]12CCC(=O)C(O)=C1CC[C@@H]1[C@@H]2CC[C@]2(C)C(=O)CC[C@@H]12 [FORMESTANE],,,,,,,,,,> 100 µM,> 100 µM,> 100 µM,> 100 µM,,,,,
C[C@]12CC[C@H]3[C@@H](CC[C@H]4c5cccnc5CC[C@@]43C)[C@@H]1CC(=O)OC2,,,,,Not Active,,,Not Active,Not Active,> 100 µM,> 100 µM,> 100 µM,> 100 µM,11.8 µM,> 100 µM,9.13 µM,15 µM,64.3%
C[C@]12CCc3ncccc3C1=CC[C@@H]1[C@@H]2CC[C@]2(C)/C(=C/c3ccccn3)CC[C@@H]12,,,,,Not Active,,,Not Active,Not Active,> 100 µM,> 100 µM,11.9 µM,37.4 µM,> 100 µM,11.5 µM,87.4 µM,,
C[C@]12CC[C@H]3[C@@H](CCC4=CC(=O)CC[C@@]43C)[C@@H]1CC(=O)OC2,> 100 µM,> 100 µM,9.3 µM,> 100 µM,,,,,,,,,,,,,,
